How the values were obtained:
[1] = target: Kappa-type opioid receptor (Homo sapiens, UniProt P41145); assay: Displacement of [3H]U69593 from human kappa opioid receptor expressed in CHO cell membrane; format: cell membranes
In short: (§1)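 Compounds were tested as hydrochloride salts in competition binding against the tritiated radioligand on CHO cell membranes. Ki values are given ± SEM.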

Homo sapiens [2] = species on record: Homo sapiens; assay: Selectivity ratio of Ki for human mu opioid receptor to Ki for human delta opioid receptor
[3] = target: Delta-type opioid receptor (Homo sapiens, UniProt P41143); assay: Displacement of [3H]Naltindole from human delta opioid receptor expressed in CHO cell membrane; format: cell membranes; in short: as §1
Homo sapiens [4] = species on record: Homo sapiens; assay: Selectivity ratio of Ki for human kappa opioid receptor to Ki for human delta opioid receptor
Homo sapiens [5] = species on record: Homo sapiens; assay: Selectivity ratio of Ki for human mu opioid receptor to Ki for human kappa opioid receptor
Mu-type opioid receptor = Mu-type opioid receptor (Homo sapiens, UniProt P35372); assay: Displacement of [3H]DAMGO from human mu opioid receptor expressed in CHO cell membrane; format: cell membranes
Chain of Mu-type opioid receptor (P35372 whole entry): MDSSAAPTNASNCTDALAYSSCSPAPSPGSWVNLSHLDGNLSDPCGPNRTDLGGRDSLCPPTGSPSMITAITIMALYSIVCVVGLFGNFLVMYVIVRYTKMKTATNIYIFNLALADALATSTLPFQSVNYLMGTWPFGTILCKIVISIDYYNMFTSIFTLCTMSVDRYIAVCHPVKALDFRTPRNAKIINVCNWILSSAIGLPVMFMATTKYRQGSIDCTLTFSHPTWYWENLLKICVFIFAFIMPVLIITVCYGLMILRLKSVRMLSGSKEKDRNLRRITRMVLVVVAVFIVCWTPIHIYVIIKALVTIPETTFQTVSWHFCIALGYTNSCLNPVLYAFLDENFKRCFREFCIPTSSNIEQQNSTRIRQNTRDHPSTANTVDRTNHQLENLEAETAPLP

Chain of Delta-type opioid receptor (P41143 whole entry): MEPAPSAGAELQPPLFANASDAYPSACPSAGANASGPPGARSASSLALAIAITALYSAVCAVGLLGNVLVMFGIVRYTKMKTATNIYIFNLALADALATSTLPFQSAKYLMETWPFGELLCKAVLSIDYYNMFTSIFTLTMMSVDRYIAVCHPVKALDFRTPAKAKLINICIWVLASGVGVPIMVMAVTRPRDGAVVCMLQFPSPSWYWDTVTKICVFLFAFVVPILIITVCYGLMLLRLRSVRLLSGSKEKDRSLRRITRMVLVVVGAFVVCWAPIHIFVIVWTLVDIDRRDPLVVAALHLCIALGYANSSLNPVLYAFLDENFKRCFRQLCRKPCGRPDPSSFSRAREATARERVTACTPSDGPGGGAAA
Chain of Kappa-type opioid receptor (P41145 whole entry): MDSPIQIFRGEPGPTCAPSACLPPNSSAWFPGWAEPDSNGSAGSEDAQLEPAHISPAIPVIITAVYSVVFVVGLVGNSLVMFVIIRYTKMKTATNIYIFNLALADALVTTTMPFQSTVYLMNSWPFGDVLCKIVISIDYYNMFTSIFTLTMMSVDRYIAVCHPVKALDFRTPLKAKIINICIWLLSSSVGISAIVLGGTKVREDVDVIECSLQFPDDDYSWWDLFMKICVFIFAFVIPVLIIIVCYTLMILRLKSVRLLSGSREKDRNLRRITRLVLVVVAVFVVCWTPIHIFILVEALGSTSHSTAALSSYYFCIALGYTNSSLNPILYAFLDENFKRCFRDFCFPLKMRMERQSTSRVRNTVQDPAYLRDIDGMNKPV

Work on `O[C@@]12CCCC[C@@]13CCN(CC1CCC1)[C@@H]2Cc1ccc(OCc2ccccc2)cc13` yielded a Ki [1] of 28 nM, a Ratio Ki (Homo sapiens [2]) of 32 and a Ki [3] of 670 nM. The Ratio Ki (Homo sapiens [4]) was 1, the Ratio Ki (Homo sapiens [5]) was 1.3 and the Ki (Mu-type opioid receptor) was 21 nM.
Molecule `OCCCOc1ccc2c(c1)[C@@]13CCCC[C@@]1(O)[C@@H](C2)N(CC1CCC1)CC3` has a Ki [1] of 8.6 nM, a Ratio Ki (Homo sapiens [2]) of 57 and a Ki [3] of 490 nM. The Ratio Ki (Homo sapiens [4]) was 2.1, the Ratio Ki (Homo sapiens [5]) was 1 and the Ki (Mu-type opioid receptor) was 18 nM.
With `O=C(Cc1ccccc1)Oc1ccc2c(c1)[C@@]13CCCC[C@@]1(O)[C@@H](C2)N(CC1CCC1)CC3` the Ki [1] was 0.48 nM, the Ratio Ki (Homo sapiens [2]) was 197 and the Ki [3] was 63 nM. For the same molecule, the Ratio Ki (Homo sapiens [4]) was 1, the Ratio Ki (Homo sapiens [5]) was 1.5 and the Ki (Mu-type opioid receptor) was 0.32 nM.
`O=C(Cc1ccc(-c2ccccc2)cc1)Oc1ccc2c(c1)[C@@]13CCCC[C@@]1(O)[C@@H](C2)N(CC1CCC1)CC3` showed a Ki [1] of 0.87 nM, a Ratio Ki (Homo sapiens [2]) of 218 and a Ki [3] of 190 nM. The Ratio Ki (Homo sapiens [4]) was 3.1, the Ratio Ki (Homo sapiens [5]) was 1 and the Ki (Mu-type opioid receptor) was 2.7 nM.
Work on `O=C(COc1ccccc1)Oc1ccc2c(c1)[C@@]13CCCC[C@@]1(O)[C@@H](C2)N(CC1CCC1)CC3` yielded a Ki [1] of 0.048 nM, a Ratio Ki (Homo sapiens [2]) of 458 and a Ki [3] of 22 nM. The Ratio Ki (Homo sapiens [4]) was 1.3, the Ratio Ki (Homo sapiens [5]) was 1 and the Ki (Mu-type opioid receptor) was 0.061 nM.
Molecule `C[C@H]1[C@H]2Cc3ccc(C(=O)N(C)CCc4ccc(-c5ccccc5)cc4)cc3[C@@]1(C)CCN2CC1CC1` has a Ki [1] of 11 nM, a Ratio Ki (Homo sapiens [2]) of 1.8 and a Ki [3] of 12 nM. The Ratio Ki (Homo sapiens [4]) was 1, the Ratio Ki (Homo sapiens [5]) was 1.6 and the Ki (Mu-type opioid receptor) was 6.7 nM.
`COc1ccc(CC(=O)Oc2ccc3c(c2)[C@@]24CCCC[C@@]2(O)[C@@H](C3)N(CC2CCC2)CC4)cc1` gave a Ki [1] of 0.21 nM, a Ratio Ki (Homo sapiens [2]) of 110 and a Ki [3] of 23 nM. For the same molecule, the Ratio Ki (Homo sapiens [4]) was 1, the Ratio Ki (Homo sapiens [5]) was 1 and the Ki (Mu-type opioid receptor) was 0.22 nM.
In the case of `Cc1ccc(C(C)C(=O)Oc2ccc3c(c2)[C@@]24CCCC[C@@]2(O)[C@@H](C3)N(CC2CCC2)CC4)cc1` (some centres undefined), the Ki [1] is reported as 1.3 nM, the Ratio Ki (Homo sapiens [2]) is reported as 74 and the Ki [3] is reported as 96 nM. The Ratio Ki (Homo sapiens [4]) was 1.9, the Ratio Ki (Homo sapiens [5]) was 1 and the Ki (Mu-type opioid receptor) was 2.3 nM.
`Oc1ccc2c(c1)[C@@]13CCCC[C@@]1(O)[C@@H](C2)N(CC1CCC1)CC3` [BUTORPHANOL] was tested, and the Ki [1] was 0.12 nM.
`O=C(Oc1ccc2c(c1)[C@@]13CCCC[C@@]1(O)[C@@H](C2)N(CC1CCC1)CC3)c1ccc(-c2ccccc2)cc1` showed a Ki [1] of 18 nM, a Ratio Ki (Homo sapiens [2]) of 46 and a Ki [3] of 690 nM. It also gave a Ratio Ki (Homo sapiens [4]) of 1, a Ratio Ki (Homo sapiens [5]) of 1 and a Ki (Mu-type opioid receptor) of 15 nM.
`Nc1ccc(Oc2ccc3c(c2)[C@@]24CCCC[C@@]2(O)[C@@H](C3)N(CC2CCC2)CC4)cc1` was tested, and the Ki [1] was 5.2 nM, the Ratio Ki (Homo sapiens [2]) was 240 and the Ki [3] was 930 nM. For the same molecule, the Ratio Ki (Homo sapiens [4]) was 1, the Ratio Ki (Homo sapiens [5]) was 1.3 and the Ki (Mu-type opioid receptor) was 3.9 nM.
For `NC(=O)COc1ccc2c(c1)[C@@]13CCCC[C@@]1(O)[C@@H](C2)N(CC1CCC1)CC3`, the Ki [1] was 67 nM, the Ratio Ki (Homo sapiens [2]) was 11 and the Ki [3] was 760 nM. The Ratio Ki (Homo sapiens [4]) was 1, the Ratio Ki (Homo sapiens [5]) was 1.2 and the Ki (Mu-type opioid receptor) was 55 nM.
Work on `O=[N+]([O-])c1ccc(Oc2ccc3c(c2)[C@@]24CCCC[C@@]2(O)[C@@H](C3)N(CC2CCC2)CC4)cc1` yielded a Ki [1] of 28 nM, a Ratio Ki (Homo sapiens [2]) of 94 and a Ki [3] of 1500 nM. The Ratio Ki (Homo sapiens [4]) was 1, the Ratio Ki (Homo sapiens [5]) was 1.8 and the Ki (Mu-type opioid receptor) was 16 nM.
Work on `O[C@@]12CCCC[C@@]13CCN(CC1CCC1)[C@@H]2Cc1ccc(OCCc2ccccc2)cc13` yielded a Ki [1] of 9 nM, a Ratio Ki (Homo sapiens [2]) of 56 and a Ki [3] of 500 nM. It also gave a Ratio Ki (Homo sapiens [4]) of 1, a Ratio Ki (Homo sapiens [5]) of 1 and a Ki (Mu-type opioid receptor) of 10 nM.

Reference: ChEMBL document CHEMBL1156604 (Bioorg Med Chem Lett, 2008)
